The record followed here is article PMC12123436 (RSC Chemical Biology, 2025).

Bounds are passed on as bounds.

The test system of series [1] is MCF-7 cells. As to the kind of experiment: MTT. It counts as cell-based. The conditions noted are these: for IC50: read-out: IC50,dark, 4 h incubation in dark, dark 20 min, then 16 h dark. The procedure, abridged:
(§1)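 In an MTT assay, cells were incubated with test compound in the dark for 4 h. They were then kept dark or irradiated at 450 nm (10 mW cm−2) for 20 min, and held a further 16 h in the dark. IC50 values were obtained under dark and light conditions, and the phototoxicity index was taken as IC50,dark/IC50,light.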

For series [2], the system named is U87-MG cells. As to the kind of experiment: MTT. It counts as cell-based, human. The settings on record: for IC50: read-out: IC50,dark, 4 h incubation in dark, dark 20 min, then 16 h dark. The essentials: as §1
The nature of series [3]: Photophysical. The format is physicochemical. The conditions noted are these: for λem: λex = 350 nm; for τo: λex = 375 nm.
In series [4] the test system is HEK293 cells. The series is described as follows: MTT. The settings on record: for IC50: read-out: IC50,dark, 4 h incubation in dark, dark 20 min, then 16 h dark. It counts as cell-based. The procedure, abridged: as §1
Series [5] in a line: Singlet oxygen quantum yield with 1,3-diphenylisobenzofuran as scavenger. The format is physicochemical. The settings on record: aerated CH3CN, 298 K, λex = 450 nm.
Series [6] in a line: Phosphorogenic response towards BCN-OH. It counts as physicochemical. The settings on record: 10 μM, BCN-OH 500 μM, aerated PBS/DMSO (9:1), dark 16 h; for λem after incubation with BCN-OH: λex = 350 nm. The essentials: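 Test compound (10 μM) was incubated with excess BCN-OH (500 μM) in aerated PBS/DMSO (9:1, v/v) at 298 K in the dark for 16 h. Emission was recorded with λex 350 nm, and I/Io was taken as intensity with versus without BCN-OH. Lifetimes were measured at emission maxima (λex 375 nm).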

Series [7] is described as follows: Emission response upon photoirradiation at 450 nm. The format is physicochemical. The conditions noted are these: for Emission lifetime τ after photoirradiation / λem after photoirradiation: 10 μM, aerated PBS/DMSO (9:1), 450 nm (10 mW cm−2) 20 min; for λem after photoirradiation: λex = 350 nm. The essentials:
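Test compound (10 μM) in aerated PBS/DMSO (9:1, v/v) was irradiated at 450 nm (10 mW cm−2) for 20 min at 298 K. Photoproducts were followed by RP-HPLC and identified by ESI-MS. Emission was recorded before and after irradiation (λex 350 nm), and I/Io was taken as the ratio of these intensities. Lifetimes were measured at emission maxima (λex 375 nm).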

The test system of series [8] is MCF-7 cells. As to the kind of experiment: Cellular uptake by ICP-MS. The settings on record: 5 µM, 4 h, 37°C. It counts as cell-based.
For series [9], the system named is U87-MG cells. As to the kind of experiment: Cell death mechanism studies by LSCM. The format is cell-based, human. The settings on record: 5 μM, 4 h. The essentials: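 For mitochondrial membrane potential, live cells were pretreated with test compound (5 μM, 4 h), then left unirradiated or irradiated at 450 nm (10 mW cm−2) for 20 min. They were stained with rhodamine 123 (5 μM, 15 min) and imaged by confocal microscopy (λex 488 nm, λem 500–550 nm).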

Series [10] concerns U87-MG cells. The series is described as follows: Cellular uptake by ICP-MS. It counts as cell-based, human. The settings on record: 5 µM, 4 h, 37°C.
The test system of series [11] is HEK293 cells. As to the kind of experiment: Cellular uptake by ICP-MS. The settings on record: 5 µM, 4 h, 37°C. It counts as cell-based.
Series [12] has as its system U87-MG cells. The series is described as follows: Cellular uptake mechanism studies. It counts as cell-based, human. The conditions noted are these: 20 µM, 1 h.
Series [13] deals with U87-MG cells. The series is described as follows: Annexin V/propidium iodide flow cytometry. The settings on record: 1 μM, 4 h, photoirradiation at 450 nm (10 mW cm−2) 20 min. The format is cell-based, human. The procedure, abridged:
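Cells were pretreated with test compound (1 μM, 4 h), then kept unirradiated or continuously irradiated at 450 nm (10 mW cm−2) for 20 min. They were stained for 15 min with Alexa Fluor 647–Annexin V (λex 638 nm) and propidium iodide (100 μg mL−1 stock; λex 561 nm). Analysis was by flow cytometry.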
On the technique in general: In flow cytometry, cells or beads pass a laser one at a time.

The mark [14] stands for this setting: potassium phosphate buffer (50 mM, pH 7.4)/CH3CN (1:1), 298 K.
The mark [15] stands for this setting: + RGD peptide pretreatment (50 µM, 30 min).

Broadly, the IC50 is the midpoint of a concentration-inhibition curve. As for [Ir(pqe)2(bpy-CONH2)](PF6) [complex 4], the results for the “PI (IC50,dark/IC50,light)” value in [1], in series [2] and in series [4] were 105, 103 and 100, respectively. The IC50 in series [1] is 4.2 ± 0.1 µM; in series [2], 4.1 ± 0.2 µM; in [4], 5 ± 0.1 µM. The λem in [3] (CH3CN, 298 K) is reported as 631 nm; in series [3] (setting [14]), 648 nm. The τo was determined as 0.67 μs in series [3] (CH3CN, 298 K); 4.23 μs in series [3] (EtOH/MeOH (4:1) glass, 77 K); 0.34 μs in series [3] (setting [14]). The substance further displayed a Φem in series [3] (setting [14]) of 0.02.
In series [3] (CH3CN, 298 K), “[Ir(pqe)2(bpy-CONH-S-Tz-Cl)](PF6) [complex 1]” came in with a λem of 632 nm and a τo of 0.68 μs. Also, the τo in series [3] (EtOH/MeOH (4:1) glass, 77 K) was 4.25 μs. In series [3] (setting [14]), this substance had a Φem of 0.002, a λem of 650 nm and a τo of 0.23 μs. The “1O2 quantum yield (ΦΔ)” value in series [5] is 0.55.
With “[Ir(pqe)2(bpy-CONH-S-Tz-S-Et)](PF6) [complex 2]”, in [1], the “PI (IC50,dark/IC50,light)” value was determined as 150 and the IC50 came out at 15 ± 1 µM. Besides, in series [2], the “PI (IC50,dark/IC50,light)” value stood at 138 and the concentration for half-maximal inhibition (IC50) turned out to be 11 ± 1 µM. Also, in series [3] (CH3CN, 298 K), the λem was 631 nm and the τo is 0.60 μs. For the same substance, the τo in series [3] (EtOH/MeOH (4:1) glass, 77 K) was 4.38 μs. Besides, in [3] (setting [14]), the Φem turned out to be 0.002, the λem is reported as 650 nm and the τo was determined as 0.18 μs. In series [6], the “Emission lifetime τ after incubation with BCN-OH” value turned out to be 0.37 μs and the “λem after incubation with BCN-OH” value is listed as 631 nm. In addition, in [5], the “1O2 quantum yield (ΦΔ)” value was 0.60. Also, in series [4], the “PI (IC50,dark/IC50,light)” value is given as 133 and the IC50 stood at 12 ± 1 µM. For the same substance, in series [7], the “Emission lifetime τ after photoirradiation” value came out at 0.29 μs and the λem after photoirradiation was found to be 648 nm.
Consider “[Ir(pqe)2(bpy-CONH-S-Tz-S-RGD)](CF3COO) [conjugate 1-RGD]”, for which the “PI (IC50,dark/IC50,light)” value in series [1] is recorded as 236; in [2], 325; in series [4], more than 38. In addition, the IC50 in series [2] was 26 ± 1 µM; in series [4], more than 50 µM. In addition, the “Amount of iridium per average cell” value in series [8] (setting [15]) is 0.25 fmol; in [8] (− RGD), 0.32 fmol; in series [10] (setting [15]), 0.34 fmol; in series [10] (− RGD), 0.70 fmol; in series [11] (setting [15]), 0.030 fmol; in series [11] (− RGD) it was 0.032 fmol. For the same substance, in [9] (450 nm 20 min vs dark), the “Intracellular ROS (CM-H2DCFDA emission)” value is on record as “effective intracellular ROS generation”. Further, in series [9] (after 450 nm 20 min vs dark), the “Mitochondrial membrane potential (rhodamine 123 emission)” value is “significantly diminished in intensity”. The Φem in [3] (CH3CN, 298 K) is recorded as 0.003; in series [3] (setting [14]), 0.001. The λem in series [3] (CH3CN, 298 K) was found to be 631 nm; in series [3] (setting [14]) it was 648 nm. Also, the τo in series [3] (CH3CN, 298 K) is on record as 0.58 μs; in series [3] (EtOH/MeOH (4:1) glass, 77 K), 4.14 μs; in series [3] (setting [14]), 0.19 μs. The “Emission lifetime τ after incubation with BCN-OH” value in series [6] is recorded as 0.33 μs. In addition, the “λem after incubation with BCN-OH” value in series [6] was 632 nm. Besides, in [12] (2-deoxy-D-glucose and oligomycin, or NH4Cl or chloroquine), the “Cellular uptake efficiency after metabolic or endocytosis inhibitors” value is recorded as “substantially reduced”. Further, the “Amount of intracellular iridium at low temperature vs 37 °C” value in [12] (4 °C) is “significantly decreased”. In [12] (tetraethylammonium chloride (1 mM) pretreatment), the “Internalisation after cation transporter inhibitor” value was “remained unaffected”. Besides, the “Emission lifetime τ after photoirradiation” value in series [7] came out at 0.26 μs. In series [7], this substance gave a λem after photoirradiation of 648 nm. In [7] (steady-state irradiation at 450 nm, 298 K), the “Time to complete photodissociation of S,S-tetrazine moiety” value was 20 min. For the same substance, the “Population of apoptotic cells” value in [13] amounted to 98.28%.
Consider “[Ir(pqe)2(bpy-CONH-SCN)](PF6) [complex 3]”, for which the “PI (IC50,dark/IC50,light)” value in [1] worked out at 125; in [2], 135; in series [4], 88. For the same substance, the results for the half-maximal inhibitory concentration (IC50) in series [1], in [2] and in series [4] were 2.5 ± 0.1 µM, 2.7 ± 0.1 µM and 3.5 ± 0.2 µM, respectively. Moreover, the λem in [3] (CH3CN, 298 K) worked out at 634 nm; in series [3] (setting [14]), 648 nm. The τo in series [3] (CH3CN, 298 K) stood at 0.69 μs; in series [3] (EtOH/MeOH (4:1) glass, 77 K), 4.79 μs; in [3] (setting [14]), 0.35 μs. In series [3] (setting [14]), the Φem turned out to be 0.02. For the same substance, in series [5], the “1O2 quantum yield (ΦΔ)” value came out at 0.81.
